Data published in ChEMBL document CHEMBL1145026, “Synthesis and antibacterial activity of 6-O-arylbutynyl ketolides with improved activity against some key erythromycin-resistant pathogens” (2003).
Values after ≈ are worked out from the molar mass of the structure shown.

What was measured:
Format in all cases: functional
Haemophilus influenzae = assay: In Vitro antibacterial activity against H. flu DILL (Amp-R strain)
Outline: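 MIC by agar dilution following NCCLS recommendations. Test organism is H. influenzae DILL, an ampicillin-resistant strain carrying a β-lactamase-positive determinant.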

Staphylococcus aureus [1] = assay: In Vitro antibacterial activity against Staphylococcus aureus 1775 (ermA-c strain)
Outline: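 Methicillin-resistant (MRSA) strain. Minimum inhibitory concentration read by agar dilution, following NCCLS recommendations.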

Staphylococcus aureus [2] = assay: In Vitro antibacterial activity against Staphylococcus aureus A5177 (ermA-i strain)
Outline: (§1)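 MIC by agar dilution following NCCLS recommendations, against S. aureus.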

Staphylococcus aureus [3] = assay: In Vitro antibacterial activity against Staphylococcus aureus ATCC 6538P (Ery-S […] strain); outline: as §1
Streptococcus pyogenes [4] = assay: In Vitro antibacterial ativity against Streptococcus pyogenes 930 (ermB strain)
Outline: (§2)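 Strains with MLSB resistance encoded by ermB. MICs obtained by agar dilution as recommended by NCCLS.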

Streptococcus pneumoniae [5] = assay: In Vitro antibacterial activity against Streptococcus pneumoniae ATCC 6303 (Ery-S strain)
Outline: (§3)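 Agar dilution method per NCCLS recommendations, with activity reported as minimum inhibitory concentration.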

Streptococcus pyogenes [6] = assay: In Vitro antibacterial ativity against Streptococcus pyogenes EES61 (Ery-S strain); outline: as §3
Streptococcus pneumoniae [7] = assay: In Vitro antibacterial activity against Streptococcus pneumoniae 5649 (mefE strain)
Outline: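 Efflux-resistant strain carrying mefE. MIC determined by the agar dilution method recommended by NCCLS.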

Streptococcus pneumoniae [8] = assay: In Vitro antibacterial activity against Streptococcus pneumoniae 5979 (ermB strain); outline: as §2
Streptococcus pyogenes [9] = assay: In Vitro antibacterial ativity against Streptococcus pyogenes PIU2548 (mefA strain)
Outline: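 Tested on a mefA-encoded efflux-resistant strain. The endpoint is the MIC by NCCLS-recommended agar dilution.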

CC[C@H]1OC(=O)[C@H](C)C(=O)[C@H](C)[C@@H](O[C@@H]2O[C@H](C)C[C@H](N(C)C)[C@H]2O)[C@](C)(OC)C[C@@H](C)C(=O)[C@H](C)[C@H]2N(CCCCn3cnc(-c4cccnc4)c3)C(=O)O[C@]12C [TELITHROMYCIN]
MIC (Haemophilus influenzae): 2 µg/mL (≈ 2.46 µM)
MIC (Staphylococcus aureus [1]): > 100 µg/mL
MIC (Staphylococcus aureus [2]): 0.1 µg/mL (≈ 0.123 µM)
MIC (Staphylococcus aureus [3]): 0.1 µg/mL (≈ 0.123 µM)
MIC (Streptococcus pyogenes [4]): 8 µg/mL (≈ 9.85 µM)
MIC (Streptococcus pneumoniae [5]): 0.004 µg/mL (≈ 0.00493 µM)
MIC (Streptococcus pyogenes [6]): 0.004 µg/mL (≈ 0.00493 µM)
MIC (Streptococcus pneumoniae [7]): 0.5 µg/mL (≈ 0.616 µM)
MIC (Streptococcus pneumoniae [8]): 8 µg/mL (≈ 9.85 µM)
MIC (Streptococcus pyogenes [9]): 2 µg/mL (≈ 2.46 µM)

CC[C@H]1OC(=O)[C@H](C)C(=O)[C@H](C)[C@@H](O[C@@H]2O[C@H](C)C[C@H](N(C)C)[C@H]2O)[C@@](C)(OCC#CCc2ccc(-c3csnn3)cc2)C[C@@H](C)C(=O)[C@H](C)[C@H]2NC(=O)O[C@@]21C
MIC (Haemophilus influenzae): 2 µg/mL (≈ 2.47 µM)
MIC (Staphylococcus aureus [1]): > 100 µg/mL
MIC (Staphylococcus aureus [2]): 0.1 µg/mL (≈ 0.123 µM)
MIC (Staphylococcus aureus [3]): 0.05 µg/mL (≈ 0.0617 µM)
MIC (Streptococcus pyogenes [4]): 4 µg/mL (≈ 4.93 µM)
MIC (Streptococcus pneumoniae [5]): < 0.004 µg/mL
MIC (Streptococcus pyogenes [6]): 0.03 µg/mL (≈ 0.037 µM)
MIC (Streptococcus pneumoniae [7]): 0.25 µg/mL (≈ 0.308 µM)
MIC (Streptococcus pneumoniae [8]): 8 µg/mL (≈ 9.86 µM)
MIC (Streptococcus pyogenes [9]): 0.125 µg/mL (≈ 0.154 µM)

CC[C@H]1OC(=O)[C@@](C)(F)C(=O)[C@H](C)[C@@H](O[C@@H]2O[C@H](C)C[C@H](N(C)C)[C@H]2O)[C@@](C)(OCC#CCc2ccc(-c3csnn3)cc2)C[C@@H](C)C(=O)[C@H](C)[C@H]2NC(=O)O[C@@]21C
MIC (Haemophilus influenzae): 4 µg/mL (≈ 4.83 µM)
MIC (Staphylococcus aureus [1]): > 100 µg/mL
MIC (Staphylococcus aureus [2]): 0.05 µg/mL (≈ 0.0603 µM)
MIC (Staphylococcus aureus [3]): 0.05 µg/mL (≈ 0.0603 µM)
MIC (Streptococcus pyogenes [4]): 4 µg/mL (≈ 4.83 µM)
MIC (Streptococcus pneumoniae [5]): 0.015 µg/mL (≈ 0.0181 µM)
MIC (Streptococcus pyogenes [6]): 0.03 µg/mL (≈ 0.0362 µM)
MIC (Streptococcus pneumoniae [7]): 0.5 µg/mL (≈ 0.603 µM)
MIC (Streptococcus pneumoniae [8]): 4 µg/mL (≈ 4.83 µM)
MIC (Streptococcus pyogenes [9]): 0.25 µg/mL (≈ 0.302 µM)

CC[C@H]1OC(=O)[C@H](C)C(=O)[C@H](C)[C@@H](O[C@@H]2O[C@H](C)C[C@H](N(C)C)[C@H]2O)[C@@](C)(OCC#CCc2ccc(-c3cnccn3)cc2)C[C@@H](C)C(=O)[C@H](C)[C@H]2NC(=O)O[C@@]21C
MIC (Haemophilus influenzae): 4 µg/mL (≈ 4.97 µM)
MIC (Staphylococcus aureus [1]): > 100 µg/mL
MIC (Staphylococcus aureus [2]): 0.02 µg/mL (≈ 0.0248 µM)
MIC (Staphylococcus aureus [3]): 0.02 µg/mL (≈ 0.0248 µM)
MIC (Streptococcus pyogenes [4]): 4 µg/mL (≈ 4.97 µM)
MIC (Streptococcus pneumoniae [5]): < 0.004 µg/mL
MIC (Streptococcus pyogenes [6]): < 0.004 µg/mL
MIC (Streptococcus pneumoniae [8]): 0.03 µg/mL (≈ 0.0373 µM)
MIC (Streptococcus pyogenes [9]): 0.015 µg/mL (≈ 0.0186 µM)

CC[C@H]1OC(=O)[C@H](C)C(=O)[C@H](C)[C@@H](O[C@@H]2O[C@H](C)C[C@H](N(C)C)[C@H]2O)[C@@](C)(OCC#CCc2ccc(-c3cccnc3)cc2)C[C@@H](C)C(=O)[C@H](C)[C@H]2NC(=O)O[C@@]21C
MIC (Haemophilus influenzae): 4 µg/mL (≈ 4.98 µM)
MIC (Staphylococcus aureus [1]): > 100 µg/mL
MIC (Staphylococcus aureus [2]): 0.02 µg/mL (≈ 0.0249 µM)
MIC (Staphylococcus aureus [3]): 0.02 µg/mL (≈ 0.0249 µM)
MIC (Streptococcus pyogenes [4]): 8 µg/mL (≈ 9.95 µM)
MIC (Streptococcus pneumoniae [5]): < 0.004 µg/mL
MIC (Streptococcus pyogenes [6]): < 0.004 µg/mL
MIC (Streptococcus pneumoniae [7]): 0.125 µg/mL (≈ 0.155 µM)
MIC (Streptococcus pneumoniae [8]): 0.125 µg/mL (≈ 0.155 µM)
MIC (Streptococcus pyogenes [9]): 0.125 µg/mL (≈ 0.155 µM)

CC[C@H]1OC(=O)[C@H](C)C(=O)[C@H](C)[C@@H](O[C@@H]2O[C@H](C)C[C@H](N(C)C)[C@H]2O)[C@@](C)(OCC#CCc2cnc3ccccc3c2)C[C@@H](C)C(=O)[C@H](C)[C@H]2NC(=O)O[C@@]21C
MIC (Haemophilus influenzae): 2 µg/mL (≈ 2.57 µM)
MIC (Staphylococcus aureus [1]): > 100 µg/mL
MIC (Staphylococcus aureus [2]): 0.1 µg/mL (≈ 0.129 µM)
MIC (Staphylococcus aureus [3]): 0.1 µg/mL (≈ 0.129 µM)
MIC (Streptococcus pyogenes [4]): 16 µg/mL (≈ 20.6 µM)
MIC (Streptococcus pneumoniae [5]): < 0.004 µg/mL
MIC (Streptococcus pyogenes [6]): 0.015 µg/mL (≈ 0.0193 µM)
MIC (Streptococcus pneumoniae [7]): 0.25 µg/mL (≈ 0.321 µM)
MIC (Streptococcus pneumoniae [8]): 2 µg/mL (≈ 2.57 µM)
MIC (Streptococcus pyogenes [9]): 0.25 µg/mL (≈ 0.321 µM)

CC[C@H]1OC(=O)[C@H](C)[C@@H](O[C@H]2C[C@@](C)(OC)[C@@H](O)[C@H](C)O2)[C@H](C)[C@@H](O[C@@H]2O[C@H](C)C[C@H](N(C)C)[C@H]2O)[C@](C)(O)C[C@@H](C)C(=O)[C@H](C)[C@@H](O)[C@]1(C)O [ERYTHROMYCIN]
MIC (Haemophilus influenzae): 4 µg/mL (≈ 5.45 µM)
MIC (Staphylococcus aureus [1]): > 128 µg/mL
MIC (Staphylococcus aureus [2]): > 128 µg/mL
MIC (Staphylococcus aureus [3]): 0.5 µg/mL (≈ 0.681 µM)
MIC (Streptococcus pyogenes [4]): > 128 µg/mL
MIC (Streptococcus pneumoniae [5]): 0.015 µg/mL (≈ 0.0204 µM)
MIC (Streptococcus pyogenes [6]): 0.015 µg/mL (≈ 0.0204 µM)
MIC (Streptococcus pneumoniae [7]): 4 µg/mL (≈ 5.45 µM)
MIC (Streptococcus pneumoniae [8]): > 128 µg/mL
MIC (Streptococcus pyogenes [9]): 8 µg/mL (≈ 10.9 µM)

CC[C@H]1OC(=O)[C@H](C)C(=O)[C@H](C)[C@@H](O[C@@H]2O[C@H](C)C[C@H](N(C)C)[C@H]2O)[C@@](C)(OCC#CCc2ccccc2)C[C@@H](C)C(=O)[C@H](C)[C@H]2NC(=O)O[C@@]21C
MIC (Haemophilus influenzae): 2 µg/mL (≈ 2.75 µM)
MIC (Staphylococcus aureus [1]): > 100 µg/mL
MIC (Staphylococcus aureus [2]): 0.2 µg/mL (≈ 0.275 µM)
MIC (Staphylococcus aureus [3]): 0.2 µg/mL (≈ 0.275 µM)
MIC (Streptococcus pyogenes [4]): 128 µg/mL (≈ 176 µM)
MIC (Streptococcus pneumoniae [5]): 0.03 µg/mL (≈ 0.0413 µM)
MIC (Streptococcus pyogenes [6]): 0.06 µg/mL (≈ 0.0825 µM)
MIC (Streptococcus pneumoniae [7]): 0.25 µg/mL (≈ 0.344 µM)
MIC (Streptococcus pneumoniae [8]): 16 µg/mL (≈ 22 µM)
MIC (Streptococcus pyogenes [9]): 0.25 µg/mL (≈ 0.344 µM)
